{"data": "Results gathered from unrelated publications", "read-out": "cell growth or viability"}
{"Compound": "Cc1ccc(N(C)c2ccc(NC(=O)CN(C)c3ccccc3N3CCCC3=O)cc2)nc1", "cell line": "HepG2", "test": "ATP luminescence", "setting": "48 h", "measurement": "CC50", "value": "> 40 µM"}
{"Compound": "c1cnc2c(c1)ccc1cccnc12", "cell line": "HEK-293T", "test": "MTT", "setting": "12.5 µg/mL, 24 h", "measurement": "viability", "value": "> 80%"}
{"Compound": "NS(=O)(=O)c1ccc(-c2ccc(Nc3ccc(Cl)cc3)cc2)cc1", "cell line": "HEK-293T", "test": "MTT", "setting": "100 µM", "measurement": "viability", "value": "76%"}
{"Compound": "CCN(c1ccc(C)cc1)c1ccc(NC(=O)CN(C)c2ccccc2N2CCCC2=O)cn1", "cell line": "HepG2", "test": "ATP luminescence", "setting": "48 h", "measurement": "CC50", "value": "> 40 µM"}
{"Compound": "NS(=O)(=O)c1ccc(-c2ccc(Nc3ccncc3)cc2)cc1", "cell line": "HEK-293T", "test": "MTT", "setting": "100 µM", "measurement": "viability", "value": "69%"}
{"Compound": "OCc1ccc(-c2nn(Cc3ccccc3)c3ccccc23)o1", "cell line": "HepG2", "test": "ATP luminescence", "measurement": "IC50", "value": "7.14 µM"}
{"Compound": "NS(=O)(=O)OC[C@H]1C[C@@H](Nc2ccnc3cc(-c4cccc(SC(F)(F)F)c4)nn23)[C@H](O)[C@@H]1O", "cell line": "HEK-293T", "test": "ATP luminescence", "setting": "24 h", "measurement": "EC50", "value": "0.296 µM"}
{"Compound": "O=c1c2c([nH]c3cc(Oc4ccc(OC(F)(F)F)cc4)ccc13)CCCC2", "cell line": "HepG2", "test": "MTT", "setting": "48 h", "measurement": "IC50", "value": "> 50 µM"}
